Screening data: PubChem, Johns Hopkins Ion Channel Center
TRPC6 inh = mouse TRPC6 channel inhibitors, primary screen, cell-based, HEK293, membrane potential dye; Short transient receptor potential channel 6 (Mus musculus), Q61143; B-score at 10 µM; ACh-evoked depolarization; stronger effect = lower value; 1.1% of 310,000 active;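 active means B-score under library mean minus 3 SD, initial fluorescence not abnormally high, positive integrated signal ratio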;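 further: B-score derived from integrated fluorescence ratio over the kinetic read; more negative B-score means stronger inhibition of depolarization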
TRPC6 activator = mouse TRPC6 channel activators, primary screen, cell-based, HEK293, membrane potential dye | B-score at 10 µM | Short transient receptor potential channel 6 (Mus musculus), Q61143 | 0.13% of 310,000 active | AID 2550, 2010 | HEK293-TRPC6 membrane potential dye fluorescence; stronger effect = higher value;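 active means B-score of the integrated fluorescence ratio above library mean plus 3 SD, and starting fluorescence ratio within library mean plus 5 SD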;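 further: higher score means more depolarization so channel activation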
TRPC4 block = inhibitors of mouse TRPC4 channel, primary screen, Fluo4 calcium, HEK293 TRPC4beta/mu-opioid cells; Short transient receptor potential channel 4 (Mus musculus), Q9QUQ5; DAMGO-evoked Fluo4 calcium flux; stronger effect = lower value; B-score at 10 µM; 0.39% of 300,000 active; AID 2247, 2010;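 active means B-score over 3 SD under the library average, no early fluorescence shift, positive overall ratio signal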
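test system = HEK293 cells with stable TRPC4beta plus mu-opioid receptor expression | detection = Fluo4 Ca2+ flux fluorescence | read-out = integrated fluorescence ratio relative to baseline, converted to per-well B score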
Kir21 block = inhibitors of mouse Kir2.1 inward-rectifier potassium channel; HEK293-Kir2.1, FluxOR thallium flux fluorescence; stronger effect = lower value; Inward rectifier potassium channel 2 (Mus musculus), P35561; AID 1672, 2009; B-score at 10 µM; 0.85% of 310,000 active;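 active means fluorescence ratio B-score at or below minus 3 SD of library scores, with starting-brightness B-score within 2 SD, cut at about -4.2 in these data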;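 further: channel flux triggered by added potassium and thallium sulfate stimulus; B-score of peak minus minimum fluorescence over baseline after thallium stimulus; more negative B-score means stronger Kir2.1 block with less thallium influx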
Target sequence (P35561 whole entry, looked up): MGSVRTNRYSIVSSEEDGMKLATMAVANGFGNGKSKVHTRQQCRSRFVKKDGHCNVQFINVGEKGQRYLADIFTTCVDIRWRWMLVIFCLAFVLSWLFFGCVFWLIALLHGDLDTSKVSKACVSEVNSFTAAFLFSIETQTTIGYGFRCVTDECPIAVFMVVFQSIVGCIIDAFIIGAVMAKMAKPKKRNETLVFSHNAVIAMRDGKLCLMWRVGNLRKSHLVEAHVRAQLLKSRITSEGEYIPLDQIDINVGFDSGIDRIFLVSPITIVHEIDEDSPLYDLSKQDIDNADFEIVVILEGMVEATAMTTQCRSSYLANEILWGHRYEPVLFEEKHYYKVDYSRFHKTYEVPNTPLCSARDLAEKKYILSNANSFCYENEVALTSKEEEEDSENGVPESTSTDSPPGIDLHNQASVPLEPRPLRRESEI
TRPC4 PAM = positive allosteric modulators of TRPC4, primary screen, cell-based, mouse TRPC4beta, HEK293 mu-opioid, Fluo-4 calcium; Short transient receptor potential channel 4 (Mus musculus), Q9QUQ5; DAMGO EC20, Fluo-4 Ca2+ flux; stronger effect = higher value; B-score at 10 µM; 0.42% of 310,000 active; AID 2227, 2009;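 active means B-score of calcium response area above 5 SD of library B-scores, with initial fluorescence ratio within 5 SD of library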;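 further: B-score of integrated fluorescence ratio over time as area under calcium response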
TRPC4 agonist = activators of mouse TRPC4 channel, primary screen, Fluo4 calcium, HEK293 TRPC4beta/mu-opioid cells; 0.49% of 310,000 active; Short transient receptor potential channel 4 (Mus musculus), Q9QUQ5; Fluo4 calcium fluorescence; stronger effect = higher value; B-score at 10 µM;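 active means B-score above 5 SD of library B-scores, and initial fluorescence ratio not above library mean plus 5 SD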;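 further: positive B-score marks a calcium rise read as TRPC4 activation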
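Assay system: HEK293 stable line with TRPC4beta plus mu-opioid receptor; schedule: 45 min room-temperature Fluo4 loading, 110 s read; technique: kinetic Fluo4 calcium fluorescence; evaluation: integrated baseline-normalised fluorescence ratio, converted to per-well B score; controls: buffer (low) and maximal DAMGO (high)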
TRPC4 sel inh 2 = mouse TRPC4 off-target activity of TRPC6 inhibitors, second screen; inhibition, % at 10 µM; shares compounds with TRPC6 inh; 42% of 920 active; HEK293 TRPC4/MOR, membrane potential dye fluorescence; channel activated by saturating DAMGO dose; AID 2776;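 active means compounds whose fluorescence signal differed from control wells by over 3 SD, either direction, in both duplicate plates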
TRPC4 spec = mouse TRPC4 modulation by TRPC6 hits, confirmation, selectivity assay for TRPC6 inhibitor project, cell-based, HEK293 TRPC4/mu-opioid, membrane potential dye | shares compounds with TRPC6 inh | AID 2777, 2010 | 61% of 920 active | membrane potential fluorescence | activity change, negative = inhibition, % at 10 µM;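 active means rise or fall in signal beyond 3 SD of buffer-only wells in both replicate plates, either sign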;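 further: integrated kinetic ratio of fluorescence range over baseline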
HEK293 MPD ctr 2-1 = nonspecific membrane potential effects, parental HEK293, confirmation, counter-screen for TRPC6 inhibitor project, cell-based, second counter screen; parental HEK293 membrane potential dye fluorescence; maximal acetylcholine challenge after compound addition; 31% of 920 active; shares compounds with TRPC6 inh; signal change vs control, % at 10 µM; AID 2779, 2010;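 active means membrane potential signal moving either way by over 3 SD of the maximum-effect control, in both duplicate plates, meaning non-specific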
HEK293 MPD ctr-1 = membrane potential modulation in parental HEK293, confirmation, counter-screen for TRPC6 inhibitor project, cell-based; shares compounds with TRPC6 inh; parental HEK293 membrane potential dye fluorescence; membrane potential signal change, % at 10 µM; 60% of 920 active; AID 2780, 2010;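 active means membrane potential signal shifting up or down by more than 3 SD of buffer-only wells, on both duplicate plates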
HEK293 MPD ctr-2 = parental HEK293 membrane potential modulation, confirmation, counter-screen for TRPC6 modulator project, cell-based; shares compounds with TRPC6 inh; membrane potential dye fluorescence; membrane potential signal change, % at 10 µM; 51% of 2,400 active;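 active means membrane potential signal moves up or down beyond 5 SD from buffer-only wells, on both duplicate plates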
HEK293 MPD ctr 2-2 = second check of TRPC6 modulator effects in parental HEK293 cells. membrane potential dye fluorescence; after compound, maximal acetylcholine stimulation. inhibition, % at 10 µM. shares compounds with TRPC6 inh. AID 488926. 14% of 2,400 active;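 active means membrane potential signal drops by more than 5 SD from the mean control signal, in both duplicate plates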;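 further: plate controls were acetylcholine ECmax control wells for no effect and buffer only wells for full effect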
TRPC4 ctr mod = TRPC4 modulation by TRPC6 hit compounds, confirmation, selectivity assay for TRPC6 modulator project, cell-based, HEK293 TRPC4/mu-opioid, membrane potential dye, mouse; shares compounds with TRPC6 inh; membrane potential fluorescence; percent change from control (negative = decrease, positive = increase), % at 10 µM; 69% of 2,400 active;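 active means membrane potential signal moved up or down beyond 5 SD of buffer control wells, in both duplicate plates, actives on both sides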;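 further: plate controls were assay buffer wells for no effect and DAMGO maximal-effect wells for full effect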
TRPC4/MOR inh 2 = mouse TRPC4 off-target activity of TRPC6 modulators, second screen; AID 488928; inhibition, % at 10 µM; shares compounds with TRPC6 inh; 55% of 2,400 active; HEK293 TRPC4/mu-opioid, membrane potential dye fluorescence; stimulated with maximal-effect DAMGO;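 active means drop in membrane potential signal beyond 5 SD of the control wells in both duplicate plates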;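 further: TRPC4 counter screen for TRPC6 hits run under conditions tuned for TRPC6 not TRPC4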
TRPC6 inh conf = mouse TRPC6 channel inhibitors, confirmation, HEK293 cells, membrane potential dye, duplicate; shares compounds with TRPC6 inh; ACh-evoked depolarization; inhibition, % at 10 µM; 43% of 3,300 active;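 active means fluorescence ratio falls more than 5 SD below the full-stimulation control mean, in both duplicate runs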;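 further: integrated fluorescence ratio of peak minus minimum over baseline after agonist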
TRPC6 act conf = mouse TRPC6 channel activators, confirmation, HEK293 cells, membrane potential dye, duplicate | shares compounds with TRPC6 inh | HEK293-TRPC6 membrane potential dye fluorescence, FDSS | activation, % at 10 µM | 11% of 2,800 active | AID 488961, 2010;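 active means ratio signal rise beyond 5 SD above unstimulated control wells' mean, seen in both duplicate runs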;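 further: plate controls were buffer EC0 wells for no effect and acetylcholine ECmax response for full effect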
* marks the source's active call; other numbers are inactive results. An excerpt weighted towards active compounds, which were near 2.9% of everything screened.

Screening COc1cnc(-c2ccccn2)nc1N(C)c1ccccc1 returned TRPC6 inh -5.87*, TRPC6 activator inactive, TRPC4 block inactive, Kir21 block -0.62, TRPC4 PAM inactive, TRPC4 agonist inactive, HEK293 MPD ctr-2 -59.0%*, HEK293 MPD ctr 2-2 inactive, TRPC4 ctr mod inactive, TRPC4/MOR inh 2 28.0%*, TRPC6 inh conf inactive and TRPC6 act conf inactive.
`O=C(COc1ccc(Cl)cc1Cl)NNC(=S)NCc1ccco1` gave TRPC6 inh -5.37*, TRPC6 activator inactive, TRPC4 block inactive, Kir21 block -2.5, TRPC4 PAM inactive, TRPC4 agonist inactive, HEK293 MPD ctr-2 inactive, HEK293 MPD ctr 2-2 inactive, TRPC4 ctr mod inactive, TRPC4/MOR inh 2 inactive, TRPC6 inh conf inactive and TRPC6 act conf inactive.
Screening CCC(C)(C)C(=O)Nc1nnc(CCc2ccccc2)s1 returned TRPC6 inh inactive, TRPC6 activator inactive, TRPC4 block inactive, Kir21 block 0.95, TRPC4 PAM inactive and TRPC4 agonist inactive.
For COC(=O)c1ccc2c(c1)C(C)(C)C(/C=C/c1ccc(OC)c(OC)c1OC)=[N+]2C the results were TRPC6 inh -9.55*, TRPC6 activator inactive, TRPC4 block inactive, Kir21 block -7.22*, TRPC4 PAM inactive, TRPC4 agonist inactive, HEK293 MPD ctr-2 -179.0%*, HEK293 MPD ctr 2-2 88.0%*, TRPC4 ctr mod -190.5%*, TRPC4/MOR inh 2 55.5%*, TRPC6 inh conf 71.5%* and TRPC6 act conf inactive.
`Cc1cc(C(=O)NNC(=O)c2nn(C)c(=O)c3ccccc23)c(C)o1` gave TRPC6 inh inactive, TRPC6 activator inactive, TRPC4 block inactive, Kir21 block -0.91, TRPC4 PAM inactive and TRPC4 agonist inactive.
For CC(=O)NC1=NC(=O)/C(=C/N2CCOCC2)S1 the results were TRPC6 inh inactive, TRPC6 activator inactive, TRPC4 block inactive, Kir21 block -0.26, TRPC4 PAM inactive and TRPC4 agonist inactive.
For Cc1cccn2c(=O)c3cc(C#N)c(=N)n(CCN4CCOCC4)c3nc12 the results were TRPC6 inh -5.62*, TRPC6 activator inactive, TRPC4 block inactive, Kir21 block 1.35, TRPC4 PAM inactive, TRPC4 agonist inactive, HEK293 MPD ctr-2 -149.5%*, HEK293 MPD ctr 2-2 inactive, TRPC4 ctr mod -23.5%*, TRPC4/MOR inh 2 inactive, TRPC6 inh conf 47.5%* and TRPC6 act conf inactive.
Cc1nn2c(NCCCN(C)C)c3c(nc2c1-c1ccccc1)CCCC3 was read as TRPC6 inh -6.77*, TRPC6 activator inactive, TRPC4 block inactive, Kir21 block -0.03, TRPC4 PAM inactive, TRPC4 agonist inactive, TRPC4 sel inh 2 72.5%*, TRPC4 spec -19.1%*, HEK293 MPD ctr 2-1 inactive, HEK293 MPD ctr-1 -296.5%*, TRPC6 inh conf 63.0%* and TRPC6 act conf inactive.
For CCOC(=O)N1CCC(NC(=S)Nc2ccc3nc(N4CCN(C)CC4)cc(C)c3c2)CC1 the results were TRPC6 inh inactive, TRPC6 activator inactive, TRPC4 block inactive, Kir21 block 1.5, TRPC4 PAM inactive and TRPC4 agonist inactive.
`Cc1cccn2c(=O)c3cc(C(=O)NCc4ccco4)c(=N)n(C(C)C)c3nc12` gave TRPC6 inh -8.05*, TRPC6 activator inactive, TRPC4 block inactive, Kir21 block -0.12, TRPC4 PAM inactive, TRPC4 agonist inactive, TRPC4 sel inh 2 inactive, TRPC4 spec -30.6%*, HEK293 MPD ctr 2-1 inactive, HEK293 MPD ctr-1 -445.5%*, TRPC6 inh conf inactive and TRPC6 act conf inactive.
